# Measured values of several laboratories.
# Target: Cyclin-dependent kinase 2 homolog (CRK2, Plasmodium falciparum, UniProt P61075)
Structure (SMILES),assay,setting,measurement,result
CN(C)c1nccc(-c2cnc3ncccn23)n1,cell-free assay,1 µM,remaining signal,72%
CNC(=O)[C@@H]1CC[C@@H](n2c(-c3ccc4cnccc4c3)nc3ccc(C(=O)NCc4cccc(C(N)=O)c4)cc32)C1,"binding, competition with immobilised ligand",1 µM,remaining binding,99%
Nc1ncnc2occ(-c3ccc(NC(=O)Nc4cc(C(F)(F)F)ccc4F)cc3)c12,"cell-free assay, inhibitor",20 µM,remaining signal,60%
Cc1ccc(-c2cnc([C@@]3(O)CC[C@H](C(=O)O)C(C)(C)C3)s2)cc1Nc1cccc(C(F)(F)F)n1,"binding, competition with immobilised ligand",1 µM,remaining binding,33%
C[C@@H](c1ccc(-n2cnc3c(N)ncnc32)cc1)N1CCc2nn(C)c(Cc3ccccc3)c2C1=O,"binding, competition with immobilised ligand",0.1 µM,remaining binding,83%
Cc1nn(C)cc1-c1nc2c(N3CCN(Cc4ccc(Cl)cc4)CC3)c(Cl)cnc2[nH]1,"binding, competition with immobilised ligand",1 µM,remaining binding,100%
N[C@@H]1CCN(c2nccc(-c3cnn4ncccc34)n2)C1,binding,1 µM,remaining binding,84%
O=C(NCC1CCOCC1)c1n[nH]cc1NC(=O)c1c(F)cccc1F,"binding, competition with immobilised ligand",1 µM,remaining binding,100%
Cc1ccc(C(=O)Nc2ccc(CN3CCN(C)CC3)c(C(F)(F)F)c2)cc1C#Cc1cnc2cccnn12,"enzyme activity, inhibitor",23.5 nM,remaining activity,94%
COc1cnc(Nc2cccc(S(N)(=O)=O)c2)nc1N1CCN(c2ccccc2)C(=O)C1,"binding, competition with immobilised ligand",1 µM,remaining binding,100%
C=CC(=O)N1CCC(C(=O)NCC(=O)N2CCN(c3nc(-c4cnc(N)nc4C(F)F)nc(N4CCOCC4)n3)CC2)CC1,"binding, competition with immobilised ligand",1 µM,remaining binding,65%
O=C(Nc1c[nH]nc1C(=O)NC1CCNCC1)c1cc(F)cc(F)c1,"binding, competition with immobilised ligand",1 µM,remaining binding,89%
Nc1ncc2c(n1)-c1c([nH]c3ccc(C#CC4CC4)cc13)CCCC2,"binding, competition with immobilised ligand",1 µM,remaining binding,100%
Cc1cnn2ncc(-c3ccnc(N(C)C)n3)c2c1,binding,1 µM,remaining binding,82%
FC(F)(F)Oc1cccc(-c2cnc3ccc(-c4ccncc4)nn23)c1,"cell-free assay, competition with immobilised ligand",5 µM,remaining binding,87%
c1cncc(-c2cccc(Nc3nccc(NC4CCCCC4)n3)c2)c1,"binding, competition with immobilised ligand",10 µM,remaining binding,100%
CCN1CCN(Cc2ccc(C(=O)Nc3ccc(C)c(Oc4ccc5c(c4)CC(=O)N5)c3)cc2C(F)(F)F)CC1,"binding, competition with immobilised ligand",1 µM,remaining binding,100%
